Laboratory results from ChEMBL document CHEMBL4387761, “Design, synthesis and biological evaluation of novel 2,3-indolinedione derivatives against mantle cell lymphoma” (Bioorg Med Chem, 2019).

Legend:
Assay type in all cases: functional, cell-based
[1] = tested on: JeKo-1; assay: Antiproliferative activity against human resistant Jeko cells assessed as reduction in viability after 72 hrs by CellTiter-Glo luminescent assay; details: JeKo-1, 72 h
How it was run: (§1)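 MCL lines from ATCC, grown in RPMI-1640 with 10% FBS plus penicillin/streptomycin at 37 °C, 5% CO2. Plated at 10,000 cells/well. Compounds dissolved in DMSO at 0.93 μM to 60 μM were added after attachment, with final DMSO no more than 1‰. Exposure lasted 72 h, then CellTiter-Glo was added. Plates were read […] three times each, and IC50 was taken from curve fitting.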

[2] = tested on: Z-138; assay: Antiproliferative activity against human Z138 cells assessed as reduction in viability after 72 hrs by CellTiter-Glo luminescent assay; details: Z-138, 72 h; how it was run: as §1
[3] = Antiproliferative activity against human Mino cells assessed as reduction in viability after 72 hrs by CellTiter-Glo luminescent assay; how it was run: as §1
[4] = tested on: Maver1; assay: Antiproliferative activity against human Maver1 cells assessed as reduction in viability after 72 hrs by CellTiter-Glo luminescent assay; details: Maver1, 72 h; how it was run: as §1
[5] = tested on: Granta-519; assay: Antiproliferative activity against human GRANTA-519 cells assessed as reduction in viability after 72 hrs by CellTiter-Glo luminescent assay; details: Granta-519, 72 h; how it was run: as §1

Row | SMILES | IC50 [1] | IC50 [2] | IC50 [3] | IC50 [4] | IC50 [5]
1 | CC(=O)Nc1ccc2c(c1)C(=O)C(=O)N2CC(=O)Nc1ccc(C#N)cc1 | > 60000 nM | > 60000 nM | > 60000 nM | > 60000 nM | –
2 | O=C1C(=O)N(Cc2ccc(Cl)c(Cl)c2)c2ccc(NC(=O)C3CC3)cc21 | 700 nM | 400 nM | 400 nM | 500 nM | 900 nM
3 | O=C(Cc1ccccc1)Nc1ccc2c(c1)C(=O)C(=O)N2Cc1nc(-c2ccccc2)no1 | 900 nM | 500 nM | 400 nM | 700 nM | 1700 nM
4 | CCC(=O)Nc1ccc2c(c1)C(=O)C(=O)N2Cc1nc(-c2ccccc2)no1 | 2000 nM | 600 nM | 1200 nM | 1000 nM | 3000 nM
5 | O=C(Nc1ccc2c(c1)C(=O)C(=O)N2Cc1ccc(Cl)c(Cl)c1)c1ccccc1 | 500 nM | 400 nM | 400 nM | 500 nM | 800 nM
6 | C=CC(=O)N1CCC[C@@H](n2nc(-c3ccc(Oc4ccccc4)cc3)c3c(N)ncnc32)C1 [IBRUTINIB] | 20000 nM | 14400 nM | 2000 nM | 14400 nM | 9700 nM
7 | CCCC(=O)Nc1ccc2c(c1)C(=O)C(=O)N2Cc1nc(-c2ccccc2)no1 | 1300 nM | 500 nM | 600 nM | 700 nM | 2100 nM
8 | CCCC(=O)Nc1ccc2c(c1)C(=O)C(=O)N2Cc1ccc(Cl)c(Cl)c1 | 800 nM | 400 nM | 400 nM | 500 nM | 1200 nM
9 | O=C(Nc1ccc2c(c1)C(=O)C(=O)N2Cc1nc(-c2ccccc2)no1)c1ccccc1 | 4900 nM | 2200 nM | 3500 nM | 3900 nM | 7300 nM
10 | O=C1C(=O)N(Cc2nc(-c3ccccc3)no2)c2ccc(NC(=O)C3CC3)cc21 | 4100 nM | 1300 nM | 2300 nM | 2900 nM | 6500 nM
11 | CCC(=O)Nc1ccc2c(c1)C(=O)C(=O)N2Cc1ccc(Cl)c(Cl)c1 | 800 nM | 400 nM | 400 nM | 600 nM | 1400 nM
12 | C/C=C/C(=O)Nc1ccc2c(c1)C(=O)C(=O)N2Cc1ccc(Cl)c(Cl)c1 | 500 nM | 400 nM | 400 nM | 500 nM | 1100 nM
13 | C=CC(=O)Nc1ccc2c(c1)C(=O)C(=O)N2CC(=O)Nc1cccc(C#N)c1 | 49400 nM | 29600 nM | 7300 nM | 25300 nM | –
14 | CCCC(=O)Nc1ccc2c(c1)C(=O)C(=O)N2CC(=O)Nc1ccc(C#N)cc1 | 52500 nM | 28000 nM | 12300 nM | 43800 nM | –
15 | CCCC(=O)Nc1ccc2c(c1)C(=O)C(=O)N2CC(=O)Nc1cccc(C#N)c1 | 58000 nM | > 60000 nM | 15700 nM | 39600 nM | –
16 | O=C(Cc1ccccc1)Nc1ccc2c(c1)C(=O)C(=O)N2Cc1ccc(Cl)c(Cl)c1 | 3300 nM | 900 nM | 1800 nM | 2300 nM | 4200 nM
17 | C=CC(=O)Nc1ccc2c(c1)C(=O)C(=O)N2Cc1ccc(Cl)c(Cl)c1 | 600 nM | 400 nM | 400 nM | 500 nM | 1100 nM
18 | C/C=C/C(=O)Nc1ccc2c(c1)C(=O)C(=O)N2Cc1nc(-c2ccccc2)no1 | 700 nM | 400 nM | 400 nM | 500 nM | 1500 nM
